According to ChEMBL document CHEMBL1138555, “N-acylated and N,N'-diacylated imidazolidine-2-thione derivatives and N,N'-diacylated tetrahydropyrimidine-2(1H)-thione analogues: synthesis and antiproliferative activity” (Eur J Med Chem, 2009):

Tests used:
[1] = test system: HOP-62; assay: Growth inhibition of human HOP62 cells after 48 hrs by sulforhodamine B assay; format: functional; conditions: HOP-62, 48 h
In short: (§1)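 NCI screen panel. Five 10-fold concentrations from 10^-4 to 10^-8 M. Exposure for the last 48 h of a 72 h incubation. Growth estimated by sulforhodamine B protein assay. GI50 is the concentration giving 50% growth inhibition. Where that level was not reached or was exceeded, the value is given as above or below the highest or lowest concentration tested.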

[2] = Growth inhibition of human […] cells after 48 hrs by sulforhodamine B assay; format: functional; in short: as §1
[3] = Growth inhibition of human Hs 578T cells after 48 hrs by sulforhodamine B assay; format: functional; in short: as §1
[4] = test system: ACHN; assay: Growth inhibition of human ACHN cells after 48 hrs by sulforhodamine B assay; format: functional; in short: as §1
[5] = test system: OVCAR-3; assay: Growth inhibition of human OVCAR-3 cells after 48 hrs by sulforhodamine B assay; format: functional; conditions: OVCAR-3, 48 h; in short: as §1
[6] = test system: M14; assay: Growth inhibition of human M14 cells after 48 hrs by sulforhodamine B assay; format: functional; conditions: M14, 48 h; in short: as §1
[7] = test system: Malme-3M; assay: Growth inhibition of human MALME-3M cells after 48 hrs by sulforhodamine B assay; format: functional; in short: as §1
[8] = test system: A549; assay: Growth inhibition of human A549 cells after 48 hrs by sulforhodamine B assay; format: functional; conditions: A549, 48 h; in short: as §1
[9] = test system: MCF7; assay: Growth inhibition of human MCF7 cells after 48 hrs by sulforhodamine B assay; format: functional; conditions: MCF7, 48 h; in short: as §1
[10] = test system: HCC 2998; assay: Growth inhibition of human HCC2998 cells after 48 hrs by sulforhodamine B assay; format: functional; conditions: HCC 2998, 48 h; in short: as §1
[11] = test system: TK-10; assay: Growth inhibition of human TK10 cells after 48 hrs by sulforhodamine B assay; format: functional; conditions: TK-10, 48 h
In short: (§2)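 NCI in vitro panel screen. Compounds tested at five 10-fold dilutions, 10^-4 to 10^-8 M. Cells in 96-well plates were exposed for the last 48 h of a 72 h incubation. Viability/growth was read by sulforhodamine B protein assay. GI50 is the concentration giving 50% growth inhibition. Values beyond the tested range are reported as greater or less than the maximum or minimum concentration.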

[12] = test system: OVCAR-8; assay: Growth inhibition of human OVCAR8 cells after 48 hrs by sulforhodamine B assay; format: functional; conditions: OVCAR-8, 48 h; in short: as §1
[13] = test system: EKVX; assay: Growth inhibition of human EKVX cells after 48 hrs by sulforhodamine B assay; format: functional; in short: as §1
[14] = test system: LOX IMVI; assay: Growth inhibition of human LOXIMVI cells after 48 hrs by sulforhodamine B assay; format: functional; in short: as §1
[15] = test system: SK-OV-3; assay: Growth inhibition of human SKOV3 cells after 48 hrs by sulforhodamine B assay; format: functional; conditions: SK-OV-3, 48 h; in short: as §1
[16] = test system: UACC-62; assay: Growth inhibition of human UACC62 cells after 48 hrs by sulforhodamine B assay; format: functional; conditions: UACC-62, 48 h; in short: as §2
[17] = test system: MDA-MB-231; assay: Growth inhibition of human MDA-MB-231 cells after 48 hrs by sulforhodamine B assay; format: functional; conditions: MDA-MB-231, 48 h; in short: as §1
[18] = test system: IGROV-1; assay: Growth inhibition of human IGROV1 cells after 48 hrs by sulforhodamine B assay; format: functional; conditions: IGROV-1, 48 h; in short: as §1
[19] = test system: KM12; assay: Growth inhibition of human KM12 cells after 48 hrs by sulforhodamine B assay; format: functional; conditions: KM12, 48 h; in short: as §1
[20] = test system: BT-549; assay: Growth inhibition of human BT549 cells after 48 hrs by sulforhodamine B assay; format: functional; conditions: BT-549, 48 h; in short: as §1
[21] = test system: 786-0; assay: Growth inhibition of human 786-0 cells after 48 hrs by sulforhodamine B assay; format: functional; conditions: 786-0, 48 h; in short: as §1
[22] = test system: HCT-116; assay: Growth inhibition of human HCT116 cells after 48 hrs by sulforhodamine B assay; format: functional; conditions: HCT-116, 48 h; in short: as §1
[23] = test system: MDA-MB-435; assay: Growth inhibition of human MDA-MB-435 cells after 48 hrs by sulforhodamine B assay; format: functional; conditions: MDA-MB-435, 48 h; in short: as §1
[24] = test system: MT4; assay: Antiproliferative activity against human MT4 cells assessed as reduction of growth by MTT assay; format: functional, cell-based
In short: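 MT-4 lymphoblastoid T cells (ATCC) in RPMI 1640 with 10% FCS, penicillin/streptomycin, checked for mycoplasma. 1 × 10⁴ mock-infected cells per well with serial dilutions from a 100 mM DMSO stock. Incubated 4 days at 37 °C, viable cells counted by MTT. IC50 versus untreated controls by linear regression. Mean of three separate experiments.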

[25] = test system: SK-MEL-2; assay: Growth inhibition of human SK-MEL-2 cells after 48 hrs by sulforhodamine B assay; format: functional; conditions: SK-MEL-2, 48 h; in short: as §1
[26] = test system: SF-295; assay: Growth inhibition of human SF295 cells after 48 hrs by sulforhodamine B assay; format: functional; conditions: SF-295, 48 h; in short: as §1
[27] = test system: SF-268; assay: Growth inhibition of human SF268 cells after 48 hrs by sulforhodamine B assay; format: functional; conditions: SF-268, 48 h; in short: as §1
[28] = test system: COLO 205; assay: Growth inhibition of human COLO205 cells after 48 hrs by sulforhodamine B assay; format: functional; conditions: COLO 205, 48 h; in short: as §1
[29] = test system: MOLT-4; assay: Growth inhibition of human MOLT4 cells after 48 hrs by sulforhodamine B assay; format: functional; conditions: MOLT-4, 48 h; in short: as §1
[30] = test system: SNB-19; assay: Growth inhibition of human SNB19 cells after 48 hrs by sulforhodamine B assay; format: functional; conditions: SNB-19, 48 h; in short: as §2
[31] = test system: NCI-H522; assay: Growth inhibition of human NCI-H522 cells after 48 hrs by sulforhodamine B assay; format: functional; conditions: NCI-H522, 48 h; in short: as §1
[32] = test system: NCI-H226; assay: Growth inhibition of human NCI-H226 cells after 48 hrs by sulforhodamine B assay; format: functional; conditions: NCI-H226, 48 h; in short: as §1
[33] = test system: A498; assay: Growth inhibition of human A498 cells after 48 hrs by sulforhodamine B assay; format: functional; conditions: A498, 48 h; in short: as §1
[34] = test system: SN12C; assay: Growth inhibition of human SN12C cells after 48 hrs by sulforhodamine B assay; format: functional; in short: as §2
[35] = test system: HOP-92; assay: Growth inhibition of human HOP92 cells after 48 hrs by sulforhodamine B assay; format: functional; conditions: HOP-92, 48 h; in short: as §1
[36] = test system: OVCAR-4; assay: Growth inhibition of human OVCAR4 cells after 48 hrs by sulforhodamine B assay; format: functional; conditions: OVCAR-4, 48 h; in short: as §1
[37] = test system: PC-3; assay: Growth inhibition of human PC3 cells after 48 hrs by sulforhodamine B assay; format: functional; conditions: PC-3, 48 h; in short: as §1
[38] = test system: RXF 393; assay: Growth inhibition of human RXF393 cells after 48 hrs by sulforhodamine B assay; format: functional; conditions: RXF 393, 48 h; in short: as §1
[39] = test system: NCI-H322M; assay: Growth inhibition of human NCI-H322M cells after 48 hrs by sulforhodamine B assay; format: functional; in short: as §1
[40] = test system: HCT-15; assay: Growth inhibition of human HCT15 cells after 48 hrs by sulforhodamine B assay; format: functional; conditions: HCT-15, 48 h; in short: as §1
[41] = test system: UACC-257; assay: Growth inhibition of human UACC257 cells after 48 hrs by sulforhodamine B assay; format: functional; conditions: UACC-257, 48 h; in short: as §2
[42] = test system: MDA-N; assay: Growth inhibition of human MDA-N cells after 48 hrs by sulforhodamine B assay; format: functional
In short: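 NCI screen panel. Five 10-fold concentrations from 10^-4 to 10^-8 M. Exposure for the last 48 h of a 72 h incubation. Growth estimated by sulforhodamine B protein assay. Where that level was not reached or was exceeded, the value is given as above or below the highest or lowest concentration tested.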

SMILES: O=C(c1ccc(Cl)cc1Cl)N1CCN(C(=O)c2ccc(Cl)cc2Cl)C1=S
- GI50 [1]: 23.1 µM
- GI50 [2]: 12.9 µM
- GI50 [3]: 41 µM
- GI50 [4]: 21.3 µM
- GI50 [5]: 19.7 µM
- GI50 [6]: 16.3 µM
- GI50 [7]: 25.4 µM
- GI50 [8]: 20.1 µM
- GI50 [9]: 18.3 µM
- GI50 [10]: 22 µM
- GI50 [11]: 36.3 µM
- GI50 [12]: 22.1 µM
- GI50 [13]: 20.5 µM
- GI50 [14]: 17.1 µM
- GI50 [15]: 22.8 µM
- GI50 [16]: 17.3 µM
- GI50 [17]: 19.1 µM
- GI50 [18]: 21 µM
- GI50 [19]: 15.3 µM
- GI50 [20]: 21.1 µM
- GI50 [21]: 18.6 µM
- GI50 [22]: 23.5 µM
- GI50 [23]: 16.4 µM
- IC50 [24]: 39 µM
- GI50 [25]: 18.4 µM
- GI50 [26]: 22.9 µM
- GI50 [27]: 24.5 µM
- GI50 [28]: 21 µM
- GI50 [29]: 20.5 µM
- GI50 [30]: 24.9 µM
- GI50 [31]: 18.2 µM
- GI50 [32]: 40.9 µM
- GI50 [33]: 16.1 µM
- GI50 [34]: 18.1 µM
- GI50 [35]: 7.8 µM
- GI50 [36]: 25.8 µM
- GI50 [37]: 22.7 µM
- GI50 [38]: 18.5 µM
- GI50 [39]: 18.1 µM
- GI50 [40]: 22.1 µM
- GI50 [41]: 28.2 µM
- GI50 [42]: 20 µM

SMILES: O=C(c1ccc(Cl)c(Cl)c1)N1CCN(C(=O)c2ccc(Cl)c(Cl)c2)C1=S
- GI50 [1]: 17.6 µM
- GI50 [2]: 1.8 µM
- GI50 [3]: 29.1 µM
- GI50 [4]: 19.2 µM
- GI50 [5]: 17.1 µM
- GI50 [6]: 19.6 µM
- GI50 [7]: 14.9 µM
- GI50 [8]: 27.8 µM
- GI50 [9]: 5.6 µM
- GI50 [10]: 19.9 µM
- GI50 [11]: 18.5 µM
- GI50 [12]: 19 µM
- GI50 [13]: 20.8 µM
- GI50 [14]: 7.6 µM
- GI50 [15]: 18.2 µM
- GI50 [16]: 18.1 µM
- GI50 [17]: 18.8 µM
- GI50 [18]: 19.7 µM
- GI50 [19]: 16.1 µM
- GI50 [20]: 23.6 µM
- GI50 [21]: 7.2 µM
- GI50 [22]: 18.1 µM
- GI50 [23]: 15.4 µM
- IC50 [24]: 4.6 µM
- GI50 [25]: 18.4 µM
- GI50 [26]: 18.5 µM
- GI50 [27]: 16.8 µM
- GI50 [28]: 17.7 µM
- GI50 [29]: 15.7 µM
- GI50 [30]: 21.4 µM
- GI50 [31]: 6.1 µM
- GI50 [32]: 19 µM
- GI50 [33]: 20.2 µM
- GI50 [34]: 18.3 µM
- GI50 [35]: 20 µM
- GI50 [36]: 16.8 µM
- GI50 [37]: 16.7 µM
- GI50 [38]: 17.8 µM
- GI50 [39]: 19.8 µM
- GI50 [40]: 19.6 µM
- GI50 [41]: 17.3 µM
- GI50 [42]: 18.3 µM
